The values below come from ChEMBL document CHEMBL5385937.

In experiment [1] the target is Indoleamine 2,3-dioxygenase 1 (Homo sapiens) (UniProt P14902). In words: Inhibition of recombinant human IDO1 expressed in Escherichia coli BL21(DE3) preincubated for 40 mins followed by Trp addition and measured after 60 mins by LC-MS analysis. Particulars: time 100.0 min.
For experiment [2] the target is unchanged. In words: Inhibition of IDO1 in HEK293T cells assessed as reduction in IFNgamma induced IDO1 protein expression incubated for 48 hrs. In kind it is cell-based.
Experiment [3] has the same target. In words: Inhibition of IDO1 in human HeLa cells assessed as reduction in IFNgamma induced IDO1 mRNA expression level incubated for 24 hrs by qPCR analysis. Format: cell-based. An outline of the steps: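 HeLa cells were plated at 250,000/well and grown 24 h, then treated with 50 ng/mL IFN-γ plus compound for 24 h. Total RNA was extracted with on-column DNase digestion, and cDNA was made from 800 ng RNA. IDO1 mRNA was quantified by qPCR; mean ± SD, n = 3.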
For orientation: Real-time PCR tracks product formation cycle by cycle.

For experiment [4] the target is unchanged. In words: Inhibition of IDO1 in human HeLa cells assessed as reduction in IFNgamma induced IDO1 protein expression level incubated for 24 hrs by immunoblotting analysis. Format: cell-based. An outline of the steps:
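HeLa cells were plated at 250,000/well and grown 24 h, then exposed to 50 ng/mL IFN-γ and compound for 24 h. Cells were lysed in Laemmli buffer and 20–100 μg protein was resolved on 10% gels. Blots were probed with anti-IDO1 (1:5,000) and IRDye secondaries. IDO1 was normalized to vinculin; mean ± SD, n = 4.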

For experiment [5] the target is unchanged. Briefly: Inhibition of IDO1 in human BXPC-3 cells assessed as reduction in IFNgamma induced Trp level at 5 uM pretreated with IFNgamma for 24 hrs followed by compound addition for 30 mins prior to Trp addition and measured after 30 mins by HPLC-MS/MS analysis. In kind it is cell-based. The note with it: time 25.0 hrs. An outline of the steps:
(§1)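 BxPC-3 cells were kept in Trp-free RPMI for 48 h, then given 50 ng/mL IFN-γ with starvation continued another 24 h. Medium was replaced by Trp-free medium containing compound for 30 min. 50 μM Trp was then added for 30 min. Supernatant Trp was measured by HPLC-MS/MS after 7% trichloroacetic acid precipitation; mean ± SD, n = 3.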

For experiment [6] the target is unchanged. Briefly: Inhibition of IDO1 in human BXPC-3 cells assessed as reduction in IFNgamma induced Trp level at 5 mM pretreated with IFNgamma for 24 hrs followed by compound addition for 30 mins prior to Trp addition and measured after 30 mins by HPLC-MS/MS analysis. In kind it is cell-based. The note with it: time 25.0 hrs. An outline of the steps: as §1
Experiment [7] has the same target. Briefly: Inhibition of IDO1 in human BXPC-3 cells assessed as reduction in IFNgamma induced kynurenine level at 10 uM incubated for 48 hrs by LC-MS analysis. In kind it is cell-based. An outline of the steps:
(§2)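 BxPC-3 cells were seeded at 20,000/well in phenol-red-free medium. After 24 h, 50 ng/mL IFN-γ and 380 μM Trp were added together with compound for 48 h. Supernatant was acidified with trichloroacetic acid (7% final), kept 15 min at room temperature and centrifuged. Kyn and Trp were quantified by HPLC-MS/MS.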

Experiment [8] has the same target. Briefly: Inhibition of IDO1 in human BXPC-3 cells assessed as increase in Trp level at 10 uM incubated for 48 hrs in presence of IFNgamma by LC-MS analysis. In kind it is cell-based. An outline of the steps: as §2
Experiment [9] deals with T1, Bifunctional epoxide hydrolase 2 (Homo sapiens) (UniProt P34913).
T1 sequence (whole entry): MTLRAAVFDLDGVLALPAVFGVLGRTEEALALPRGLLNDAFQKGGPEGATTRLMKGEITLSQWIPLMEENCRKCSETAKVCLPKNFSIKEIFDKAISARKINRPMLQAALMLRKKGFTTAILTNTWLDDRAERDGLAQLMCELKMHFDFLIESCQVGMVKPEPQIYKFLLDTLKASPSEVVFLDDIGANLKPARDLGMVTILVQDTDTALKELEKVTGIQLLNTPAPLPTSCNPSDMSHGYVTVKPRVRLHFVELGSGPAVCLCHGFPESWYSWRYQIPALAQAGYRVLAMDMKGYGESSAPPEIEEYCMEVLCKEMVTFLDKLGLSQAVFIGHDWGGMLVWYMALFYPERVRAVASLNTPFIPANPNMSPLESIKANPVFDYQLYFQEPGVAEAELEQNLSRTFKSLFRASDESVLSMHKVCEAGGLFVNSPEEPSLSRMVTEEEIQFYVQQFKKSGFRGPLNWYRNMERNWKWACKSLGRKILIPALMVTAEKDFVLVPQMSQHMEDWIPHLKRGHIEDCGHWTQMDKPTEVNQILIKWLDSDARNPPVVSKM
The note with it: HAP1, dose 500.0 nM.

The source made the active and inactive calls. The rule behind the calls is not given here.

Chain of Indoleamine 2,3-dioxygenase 1 (Homo sapiens) (P14902 whole entry, looked up): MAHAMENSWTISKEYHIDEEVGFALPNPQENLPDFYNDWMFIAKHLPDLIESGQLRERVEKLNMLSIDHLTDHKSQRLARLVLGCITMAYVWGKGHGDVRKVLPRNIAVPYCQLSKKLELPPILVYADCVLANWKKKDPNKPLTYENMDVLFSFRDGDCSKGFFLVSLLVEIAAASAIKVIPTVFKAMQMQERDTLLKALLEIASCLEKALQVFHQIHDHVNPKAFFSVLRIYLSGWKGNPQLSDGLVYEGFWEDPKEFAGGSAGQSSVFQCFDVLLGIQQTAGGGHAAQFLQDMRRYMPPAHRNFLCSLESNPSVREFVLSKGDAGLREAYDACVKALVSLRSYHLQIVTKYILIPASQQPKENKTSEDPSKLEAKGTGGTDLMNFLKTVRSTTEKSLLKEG

Take `O=C(Cn1cc(C(=O)C(F)(F)F)c2cc(Br)ccc21)NC1CCCCCC1`: the inhibition entry in experiment [1], in experiment [2], in [3], in experiment [4] and in experiment [5] was “inactive” in each case.

As for `CC(C)C[C@H](N)C(=O)O`, the inhibition result in experiment [6] was “Active”.

For `O=C(c1cn(CCOc2ccc3c(c2)OCO3)c2ccc(Br)cc12)C(F)(F)F`, in experiment [7], the inhibition entry was “Active”. Besides, the inhibition result in experiment [8] is “Dose-Dependent Effect”. Further, the inhibition entry in experiment [1] is “inactive”.

On to `NS(=O)(=O)NCCNc1nonc1/C(=N/O)Nc1ccc(F)c(Br)c1`, for which the inhibition result in experiment [9] was “Active”.
